In ChEMBL document CHEMBL1132220 (J Med Chem, 1999) one finds IC50 and Ki data, which are given here for nine molecules.

The target in assay [1] is Somatostatin receptor. Put plainly: Antagonism of in vitro SRIF inhibition of GH release in rat in vitro pituitary cell assay. In kind it is functional, cell-based. Particulars: pituitary gland cell. In short, it runs like this: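 Dispersed adult male rat anterior pituitary cells (trypsin/DNase), about 200 000 cells/well, cultured 4–5 days at 37 °C. GH measured by double-antibody RIA. IC50 versus SRIF, mean ± SEM of n dose–response curves.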

The target of assay [2] is Somatostatin receptor type 4 (Homo sapiens, UniProt P31391). Put plainly: The compound was tested for binding affinity against human Somatostatin receptor type 4. In short, it runs like this: (§1)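 CHO-K1 cells stably transfected (calcium phosphate) with cloned human sst3 or sst4. Membranes made in ice-cold 50 mM Tris-HCl, resuspended in 10 mM Tris-HCl, then incubated 30 min at 37 °C with 0.05 nM [125I]Tyr11-SRIF in HEPES pH 7.4 with BSA, MgCl2 and protease inhibitors. Filtered on GF/C; nonspecific binding with 1.0 µM SRIF. Mean ± SEM, or one experiment.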

In assay [3] the target is Somatostatin receptor type 1 (Homo sapiens, UniProt P30872). In words: The compound was tested for binding affinity against human Somatostatin receptor type 1. In short, it runs like this: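 Membranes from CHO-K1 cells transfected with the cloned human receptor. Terminated by filtration on PEI-soaked GF/C filters. Nonspecific binding defined with 1.0 μM SRIF. Mean ± SEM; single values are from one experiment.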

The target in assay [4] is Somatostatin receptor type 3 (Homo sapiens, UniProt P32745). In words: The compound was tested for binding affinity against human Somatostatin receptor type 3. The procedure, abridged: as §1
Assay [5] has as its target Somatostatin receptor type 2 (Homo sapiens, UniProt P30874). Put plainly: The compound was tested for binding affinity against human Somatostatin receptor type 2. The procedure, abridged:
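Membranes from CHO-K1 cells transfected with the cloned human sst2. Incubated 30 min at 37 °C with 0.05 nM [125I]MK-678 in HEPES pH 7.4 with BSA, MgCl2, Trasylol, bacitracin and PMSF. Filtration on PEI-soaked GF/C filters. Nonspecific binding defined with 1.0 μM SRIF. Mean ± SEM; single values are from one experiment.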

Chain of Somatostatin receptor type 1 (P30872 whole entry): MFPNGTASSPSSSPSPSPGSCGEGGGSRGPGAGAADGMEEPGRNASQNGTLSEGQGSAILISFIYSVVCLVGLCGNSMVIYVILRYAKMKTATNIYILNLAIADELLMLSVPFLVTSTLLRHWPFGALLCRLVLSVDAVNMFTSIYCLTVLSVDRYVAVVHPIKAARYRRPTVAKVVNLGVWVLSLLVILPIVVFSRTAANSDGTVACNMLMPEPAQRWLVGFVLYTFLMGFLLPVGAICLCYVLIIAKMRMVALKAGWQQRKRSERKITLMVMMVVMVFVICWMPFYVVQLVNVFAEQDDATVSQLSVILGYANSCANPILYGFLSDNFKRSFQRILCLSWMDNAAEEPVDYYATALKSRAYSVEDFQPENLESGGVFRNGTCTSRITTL
Chain of Somatostatin receptor type 4 (P31391 whole entry): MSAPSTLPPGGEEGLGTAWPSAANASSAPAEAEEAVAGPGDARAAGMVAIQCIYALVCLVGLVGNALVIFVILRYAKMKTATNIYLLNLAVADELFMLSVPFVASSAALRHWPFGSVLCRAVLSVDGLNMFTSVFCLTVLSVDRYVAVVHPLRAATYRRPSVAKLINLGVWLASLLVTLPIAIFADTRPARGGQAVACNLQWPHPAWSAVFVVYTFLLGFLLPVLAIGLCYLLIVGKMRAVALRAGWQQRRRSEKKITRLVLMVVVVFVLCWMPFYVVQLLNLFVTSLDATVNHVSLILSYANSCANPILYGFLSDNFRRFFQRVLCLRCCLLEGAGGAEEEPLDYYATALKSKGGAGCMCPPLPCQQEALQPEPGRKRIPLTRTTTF
Chain of Somatostatin receptor type 3 (P32745 whole entry): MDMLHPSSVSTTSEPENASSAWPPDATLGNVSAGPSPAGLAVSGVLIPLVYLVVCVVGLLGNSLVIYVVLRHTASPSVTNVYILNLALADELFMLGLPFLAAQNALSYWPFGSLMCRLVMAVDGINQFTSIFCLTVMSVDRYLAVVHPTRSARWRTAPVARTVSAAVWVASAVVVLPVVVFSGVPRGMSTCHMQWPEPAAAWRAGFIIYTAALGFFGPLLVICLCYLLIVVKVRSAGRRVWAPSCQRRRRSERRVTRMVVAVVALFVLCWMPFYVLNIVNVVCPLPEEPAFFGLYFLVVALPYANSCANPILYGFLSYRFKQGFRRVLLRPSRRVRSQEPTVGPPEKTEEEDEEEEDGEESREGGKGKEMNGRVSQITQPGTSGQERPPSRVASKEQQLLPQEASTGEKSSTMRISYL
Chain of Somatostatin receptor type 2 (P30874 whole entry): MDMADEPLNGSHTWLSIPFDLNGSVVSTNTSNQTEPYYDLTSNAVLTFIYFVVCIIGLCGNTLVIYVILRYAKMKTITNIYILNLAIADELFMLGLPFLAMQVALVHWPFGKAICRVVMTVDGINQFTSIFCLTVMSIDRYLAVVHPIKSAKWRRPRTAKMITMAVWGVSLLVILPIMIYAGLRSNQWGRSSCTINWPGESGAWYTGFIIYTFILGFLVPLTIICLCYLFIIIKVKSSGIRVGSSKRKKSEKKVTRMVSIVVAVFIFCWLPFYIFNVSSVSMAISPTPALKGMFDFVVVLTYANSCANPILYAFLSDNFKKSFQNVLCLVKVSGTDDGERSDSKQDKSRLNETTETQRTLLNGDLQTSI

On to `C[C@@H](O)[C@@H]1NC(=O)[C@H](CCCCN)NC(=O)[C@@H](Cc2c[nH]c3ccccc23)NC(=O)[C@H](Cc2ccc(O)cc2)NC(=O)[C@H](NC(=O)[C@@H](N)Cc2ccc(Cl)cc2)CSSC[C@@H](C(=O)N[C@@H](Cc2ccc3ccccc3c2)C(N)=O)NC1=O`, for which the half-maximal inhibitory concentration (IC50) – broadly, the midpoint of a concentration-inhibition curve – in assay [1] is given as 1.1 nM. Moreover, the Ki (usually the dissociation constant of the complex between target and ligand, obtained from inhibition or displacement) is above 1000 nM in assay [2], above 1000 nM in assay [3], 93 nM in assay [4] and 26 nM in assay [5].

For the molecule `C[C@@H](O)[C@@H]1NC(=O)[C@H](CCCCN)NC(=O)[C@@H](Cc2c[nH]c3ccccc23)NC(=O)[C@H](Cc2ccccn2)NC(=O)C(NC(=O)[C@@H](N)Cc2ccc(Cl)cc2)CSSCC(C(=O)N[C@@H](Cc2ccc3ccccc3c2)C(N)=O)NC1=O` (stereo in doubt), in assay [1], the 50% inhibitory concentration (IC50) was determined as 135 nM. This counts as sub-micromolar.

Molecule `C[C@@H](O)[C@@H]1NC(=O)[C@H](CCCCN)NC(=O)[C@@H](Cc2c[nH]c3ccccc23)NC(=O)[C@@H](Cc2ccccn2)NC(=O)C(NC(=O)[C@@H](N)Cc2ccc(Cl)cc2)CSSCC(C(=O)N[C@@H](Cc2ccc3ccccc3c2)C(N)=O)NC1=O` (stereo in doubt) displayed an IC50 in assay [1] of 2.7 nM.

In turn, `CC(C)[C@H]1NC(=O)[C@H](CCCCN)NC(=O)[C@@H](Cc2c[nH]c3ccccc23)NC(=O)[C@H](Cc2c[nH]cn2)NC(=O)C(NC(=O)[C@@H](N)Cc2ccccc2F)CSSCC(C(=O)N[C@@H](Cc2ccccc2F)C(N)=O)NC1=O` (stereo in doubt) had an IC50 in assay [1] of 393 nM.

As to `CC(C)[C@H]1NC(=O)[C@H](CCCCN)NC(=O)[C@@H](Cc2c[nH]c3ccccc23)NC(=O)[C@H](Cc2c[nH]cn2)NC(=O)C(NC(=O)[C@@H](N)Cc2ccc(F)cc2)CSSCC(C(=O)N[C@@H](Cc2ccc(F)cc2)C(N)=O)NC1=O` (stereo in doubt), the IC50 in assay [1] is 105 nM.

`CC(C)[C@H]1NC(=O)[C@H](CCCCN)NC(=O)[C@@H](Cc2c[nH]c3ccccc23)NC(=O)[C@H](Cc2c[nH]cn2)NC(=O)C(NC(=O)[C@@H](N)Cc2cccc(F)c2)CSSCC(C(=O)N[C@@H](Cc2cccc(F)c2)C(N)=O)NC1=O` (stereo in doubt) showed an IC50 in assay [1] of 137 nM.

As for `CC(C)[C@@H]1NC(=O)[C@H](CCCCN)NC(=O)[C@@H](Cc2c[nH]c3ccccc23)NC(=O)[C@H](Cc2ccc(O)c(I)c2)NC(=O)C(NC(=O)[C@@H](N)Cc2ccc3ccccc3c2)CSSCC(C(=O)N[C@@H](Cc2ccc3ccccc3c2)C(N)=O)NC1=O` (stereo in doubt), in assay [1], the 50% inhibitory concentration (IC50) was 20 nM.

In assay [1], `CC(C)[C@H]1NC(=O)[C@H](CCCCN)NC(=O)[C@@H](Cc2c[nH]c3ccccc23)NC(=O)[C@H](Cc2c[nH]cn2)NC(=O)C(NC(=O)[C@@H](N)Cc2c(F)c(F)c(F)c(F)c2F)CSSCC(C(=O)N[C@@H](Cc2c(F)c(F)c(F)c(F)c2F)C(N)=O)NC1=O` (stereo in doubt) yielded a half-maximal inhibitory concentration (IC50) of 2410 nM. Against the preceding molecule, the IC50 is about 120-fold higher.

For `CC(C)(C)C[C@@H]1NC(=O)[C@H](CCCCN)NC(=O)[C@@H](Cc2c[nH]c3ccccc23)NC(=O)[C@H](Cc2cccnc2)NC(=O)C(NC(=O)[C@@H](N)Cc2ccc(Cl)cc2)CSSCC(C(=O)N[C@@H](Cc2ccc3ccccc3c2)C(N)=O)NC1=O` (stereo in doubt), the IC50 in assay [1] amounted to 125 nM.
